The values that follow come from ChEMBL document CHEMBL1817570, “Unsymmetrical cyclotriazadisulfonamide (CADA) compounds as human CD4 receptor down-modulating agents” (J Med Chem, 2011).

Structures are written as SMILES. Where a name gives a salt, the structure may show the parent alone. Bounds are passed on as bounds.

In this experiment the test system is CHO. Briefly: Downmodulation of human CD4 expressed in CHO cells transfected with CD4-YFP construct assessed as decrease in fluorescence intensity after 24 hrs by flow cytometry analysis. Type of experiment: functional, cell-based. To be noted: Cricetulus griseus. The essentials:
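CHO cells stably expressing human CD4 fused at its C-terminus to YFP, exposed to a range of concentrations for 24 h at 37 °C. Cells were washed, fixed in 1% formaldehyde and analysed at once by flow cytometry with 488 nm excitation, reading YFP in FL-1. YFP median fluorescence intensity was expressed as % of untreated control after subtracting the background of nontransfected cells. IC50 is the 50% CD4 down-modulation point, reported as mean ± SD of three independent experiments (two for some).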

For `C=C1CNCCCN(CC2CCCCC2)CCCN(S(=O)(=O)c2ccc(C)cc2)C1`, the IC50 was 19000 nM (read-out: IC50) and 18600 nM (read-out: pIC50 (converted)).
For `C=C1CN(S(=O)(=O)c2ccc(C)cc2)CCCN(CC2CCCCC2)CCCN(S(=O)(=O)c2ccc(C)cc2)C1` the same measures were 190 nM and 186 nM.
With `C=C1CN(S(=O)(=O)c2ccc(C)cc2)CCCN(CC2CCCCC2)CCCN(S(=O)(=O)c2cccc3c(N(C)C)cccc23)C1`, the IC50 was 1060 nM (read-out: IC50) and 1070 nM (read-out: pIC50 (converted)).
As for `C=C1CN(S(=O)(=O)c2ccc(C)cc2)CCCN(CC2CCCCC2)CCCN(S(=O)(=O)c2ccc(C(C)(C)C)cc2)C1`, the IC50 (read-out: IC50) turned out to be 780 nM and the IC50 (read-out: pIC50 (converted)) is 776 nM.
As for `C=C1CN(S(=O)(=O)c2ccc(C)cc2)CCCN(CC2CCCCC2)CCCN(S(=O)(=O)c2ccc(Cl)cc2)C1`, the IC50 by setting is: (read-out: IC50) 360 nM; (read-out: pIC50 (converted)) 363 nM.
For `C=C1CN(S(=O)(=O)c2ccc(C)cc2)CCCN(CC2CCCCC2)CCCN(S(=O)(=O)c2cccc3cnccc23)C1` the same measures were over 25000 nM and 22900 nM.
For `C=C1CN(S(=O)(=O)c2ccc(C)cc2)CCCN(CC2CCCCC2)CCCN(S(=O)(=O)c2ccc(OC)cc2)C1` the same measures were 46 nM and 45.7 nM.
For `C=C1CN(S(=O)(=O)c2ccc(C)cc2)CCCN(CC2CCCCC2)CCCN(S(=O)(=O)c2cccc3ccccc23)C1` the same measures were 940 nM and 933 nM.
With `C=C1CN(S(=O)(=O)c2ccc(C)cc2)CCCN(CC2CCCCC2)CCCN(S(=O)(=O)c2ccc3ccccc3c2)C1`, the IC50 reads like this: (read-out: IC50) 180 nM; (read-out: pIC50 (converted)) 178 nM.
On the same counts, the results for `C=C1CN(S(=O)(=O)c2ccc(C)cc2)CCCN(CC2CCCCC2)CCCN(S(=O)(=O)c2ccc([N+](=O)[O-])cc2)C1` are 760 nM and 759 nM.
For `C=C1CN(S(=O)(=O)c2ccccc2)CCCN(CC2CCCCC2)CCCN(S(=O)(=O)c2ccc(C)cc2)C1` the same measures were 430 nM and 437 nM.
For `C=C1CN(S(=O)(=O)c2ccc(C)cc2)CCCN(Cc2ccccc2)CCCN(S(=O)(=O)c2ccc(OC)cc2)C1` the same measures were 300 nM and 295 nM.
For `C=C1CN(S(=O)(=O)c2ccc(OC)cc2)CCCN(CC2CCCCC2)CCCN(S(=O)(=O)c2cccc3c(N(C)C)cccc23)C1`, the IC50 (read-out: IC50) is 730 nM and the IC50 (read-out: pIC50 (converted)) was 724 nM.
For `C=C1CN(S(=O)(=O)c2ccc(C)cc2)CCCN(CC2CCCCC2)CCCN(S(=O)(=O)c2ccccc2[N+](=O)[O-])C1` the same measures were 220 nM and 224 nM.
Take `C=C1CN(S(=O)(=O)c2ccc(OC)cc2)CCCN(CC2CCCCC2)CCCN(S(=O)(=O)c2ccc(OC)cc2)C1`: the IC50 is, setting by setting: (read-out: IC50) 130 nM; (read-out: pIC50 (converted)) 135 nM.
On the same counts, the results for `C=C1CN(S(=O)(=O)c2ccc(C)cc2)CCCN(Cc2ccccc2)CCCN(S(=O)(=O)c2cccc3c(N(C)C)cccc23)C1` are 5900 nM and 5890 nM.
On the same counts, the results for `C=C1CN(S(=O)(=O)c2ccc(OC)cc2)CCCN(Cc2ccccc2)CCCN(S(=O)(=O)c2ccc(OC)cc2)C1` are 230 nM and 229 nM.
As to `C=C1CN(S(=O)(=O)c2ccc(C)cc2)CCCN(Cc2ccccc2)CCCN(S(=O)(=O)c2ccc(C)cc2)C1` [CYCLOTRIAZADISULFONAMIDE HYDROCHLORIDE], the IC50 reads like this: (read-out: IC50) 560 nM; (read-out: pIC50 (converted)) 562 nM.
